Experimental data published in ChEMBL document CHEMBL1156197, “Design, synthesis and evaluation of novel 2-thiophen-5-yl-3H-quinazolin-4-one analogues as inhibitors of transcription factors NF-kappaB and AP-1 mediated transcriptional activation: Their possible utilization as anti-inflammatory and anti-cancer agents” (Bioorg Med Chem, 2010).
Activity calls are given as the source filed them. No cut-off for these calls is given here.

Key:
HEK293 [1] = assay: Inhibition of NF-kappaB expressed in HEK293 cells assessed as inhibition of TNF-alpha-stimulated transcriptional activation at 10 uM treated 24 hrs before TNFalpha challenge measured after 20 to 24 hrs by luciferase reporter gene assay; assay type: cell-based
Summary of the method: (§1)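 Compounds in 0.1% DMSO (10 µM–1 nM) were added to replicate wells for 24 h. Cells were then stimulated with TNF-α for 20–24 h and read with Bright-Glo luciferase. Mean RLU was normalized to the maximal control; IC50 came from a six-point dose response.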

Rattus norvegicus = assay: Antiinflammatory activity against carrageenan-induced paw edema in Sprague-Dawley rat assessed as reduction in paw volume at 50 mg/kg, po dosed 1 hr before carrageenan challenge measured after 3 hrs by plethysmometry; assay type: functional; parameters: scale not given: the % may be the effect or the level left
[2] = Inhibition of NF-kappaB expressed in HEK293 cells assessed as inhibition of TNF-alpha-stimulated transcriptional activation treated 24 hrs before TNFalpha challenge measured after 20 to 24 hrs by luciferase reporter gene assay; assay type: cell-based; summary of the method: as §1
HEK293 [3] = assay: Cytotoxicity against TNF-alpha-stimulated HEK293 cells at 10 uM treated 24 hrs before TNFalpha challenge measured after 20 to 24 hrs; assay type: cell-based; details: human, hek293, 10 µM
[4] = target: Transcription factor Jun (Homo sapiens) (UniProt P05412); assay: Inhibition of AP-1 expressed in HEK293 cells assessed as PMA-stimulated transcriptional activation at 10 uM treated 24 hrs before PMA challenge measured after 20 to 24 hrs by luciferase reporter gene assay; assay type: cell-based
Chain of Transcription factor Jun (Homo sapiens) (P05412 whole entry): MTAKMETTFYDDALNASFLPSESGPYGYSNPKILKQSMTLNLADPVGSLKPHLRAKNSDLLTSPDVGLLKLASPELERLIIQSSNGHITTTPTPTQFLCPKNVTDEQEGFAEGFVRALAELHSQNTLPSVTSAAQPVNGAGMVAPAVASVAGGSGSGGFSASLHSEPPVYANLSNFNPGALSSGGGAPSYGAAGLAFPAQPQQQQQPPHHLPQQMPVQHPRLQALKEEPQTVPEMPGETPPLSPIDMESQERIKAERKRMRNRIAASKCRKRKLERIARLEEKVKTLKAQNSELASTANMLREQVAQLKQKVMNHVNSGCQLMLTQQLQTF
Summary of the method: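 HEK-293 cells stably carrying a minimal-promoter luciferase construct with tandem AP-1 elements (TGACTAA) were plated at 5 × 10⁴ cells/well and held 24 h at 37 °C in 5% CO₂. Compounds in 0.1% DMSO (10 µM–1 nM) were added to replicate wells for 24 h. Cells were then stimulated with PMA for 20–24 h and read with Bright-Glo luminescence. Mean RLU was normalized to the maximal control; IC50 came from a six-point dose response.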

PC-3 = assay: Cytotoxicity against human PC3 cells; assay type: functional, cell-based
Mus musculus = assay: Inhibition of LPS-stimulated NF-kappaB activation in transgenic FVB mouse assessed as decrease in NF-kappaB activity at 50 mg/kg, po QD for 3 days before LPS challenge measured after 3 hrs by bioluminescence based luciferase reporter gene assay relative to control; assay type: functional; parameters: scale not given: the % may be the effect or the level left
LNCaP = assay: Cytotoxicity against human LNCAP cells; assay type: functional, cell-based
TCC-SUP = assay: Cytotoxicity against human TCCSUP cells; assay type: functional, cell-based

Compound	IC50 [2]	inhibition [4]	inhibition (HEK293 [1])	Activity (Rattus norvegicus)	Activity (HEK293 [3])	Activity (PC-3)	Activity (Mus musculus)	Activity (LNCaP)	Activity (TCC-SUP)
COc1ccccc1-n1c(-c2cc(-c3ccncc3)c(N3CCOCC3)s2)nc2ccccc2c1=O	12.2 µM	33%	55%	42%	Non-toxic				
Cc1ccc(-n2c(-c3cc(-c4ccncc4)c(N4CCOCC4)s3)nc3ccccc3c2=O)cc1		29%	26%		Non-toxic				
Cc1ccc(-n2c(-c3cc(-c4ccc(S(C)(=O)=O)cc4)c(N4CCOCC4)s3)nc3ccccc3c2=O)cc1		51%	55%		Non-toxic				
COc1ccccc1-n1c(-c2cc(-c3ccc(S(C)(=O)=O)cc3)c(N3CCOCC3)s2)nc2ccccc2c1=O	9.2 µM	33%	55%	63%	Non-toxic				
O=c1c2ccccc2nc(-c2cc(-c3ccncc3)c(N3CCOCC3)s2)n1-c1ccccc1Cl	10.3 µM	35%	80%	43%	Non-toxic				
Cc1cccc(-n2c(-c3cc(-c4ccncc4)c(N4CCOCC4)s3)nc3ccccc3c2=O)c1		35%	42%		Non-toxic				
COc1cccc(-n2c(-c3cc(-c4ccc(S(C)(=O)=O)cc4)c(N4CCOCC4)s3)nc3ccccc3c2=O)c1		0%	20%		Non-toxic				
CC(=O)c1ccc(-n2c(-c3cc(-c4ccc(S(C)(=O)=O)cc4)c(N4CCOCC4)s3)nc3ccccc3c2=O)cc1		31%	46%		Non-toxic				
CSc1ccc(-c2cc(-c3nc4ccccc4c(=O)n3-c3cccc(C)c3)sc2N2CCOCC2)cc1		14%	11%		Non-toxic				
CSc1ccc(-c2cc(-c3nc4ccccc4c(=O)n3-c3ccc(C)cc3)sc2N2CCOCC2)cc1		16%	22%		Non-toxic				
CSc1ccc(-c2cc(-c3nc4ccccc4c(=O)n3-c3ccccc3C)sc2N2CCOCC2)cc1		13%	15%		Non-toxic				
CC(=O)Nc1ccc(-c2cc(-c3nc4ccccc4c(=O)n3-c3cccc(C)c3)sc2N2CCOCC2)cc1		13%	35%		Non-toxic				
CC(=O)c1ccc(-n2c(-c3cc(-c4ccncc4)c(N4CCOCC4)s3)nc3ccccc3c2=O)cc1	10 µM	84%	66%	81%	Non-toxic	Active	43%	Active	Active
Cc1ccccc1-n1c(-c2cc(-c3ccccc3)c(N3CCOCC3)s2)nc2ccccc2c1=O		27%	23%		Non-toxic				
COc1ccccc1-n1c(-c2cc(-c3ccccc3)c(N3CCOCC3)s2)nc2ccccc2c1=O		0%	0%		Non-toxic				
CC(=O)Nc1ccc(-c2cc(-c3nc4ccccc4c(=O)n3-c3ccc(C)cc3)sc2N2CCOCC2)cc1		35%	4%		Non-toxic				
Cc1ccccc1-n1c(-c2cc(-c3ccc(S(C)(=O)=O)cc3)c(N3CCOCC3)s2)nc2ccccc2c1=O		52%	51%		Non-toxic				
COc1ccc(-n2c(-c3cc(-c4ccc(S(C)(=O)=O)cc4)c(N4CCOCC4)s3)nc3ccccc3c2=O)cc1	26 µM	10%	60%	53%	Non-toxic				
Cc1cccc(-n2c(-c3cc(-c4ccc(S(C)(=O)=O)cc4)c(N4CCOCC4)s3)nc3ccccc3c2=O)c1		48%	20%		Non-toxic				
Cc1ccccc1-n1c(-c2cc(-c3ccncc3)c(N3CCOCC3)s2)nc2ccccc2c1=O	7.1 µM	0%	53%	51%	Non-toxic				

Now from value to molecule, other results behind:

IC50 [2]	inhibition [4]	Compound	inhibition (HEK293 [1])	Activity (Rattus norvegicus)	Activity (HEK293 [3])	Activity (PC-3)	Activity (Mus musculus)	Activity (LNCaP)	Activity (TCC-SUP)
	27%	Cc1ccc(-n2c(-c3cc(-c4ccc(Cl)cc4)c(N4CCOCC4)s3)nc3ccccc3c2=O)cc1	15%		Non-toxic				
	0%	CSc1ccc(-c2cc(-c3nc4ccccc4c(=O)n3-c3ccccc3)sc2N2CCOCC2)cc1	0%		Non-toxic				
	14%	O=c1c2ccccc2nc(-c2cc(-c3ccc(Cl)cc3)c(N3CCOCC3)s2)n1-c1ccc(Cl)cc1	0%		Non-toxic				
	23%	O=c1c2ccccc2nc(-c2cc(-c3ccccc3)c(N3CCOCC3)s2)n1-c1ccc(Cl)cc1	0%		Non-toxic				
	0%	O=c1c2ccccc2nc(-c2cc(-c3ccc(Cl)cc3)c(N3CCOCC3)s2)n1-c1ccccc1	0%		Non-toxic				
	7%	CS(=O)(=O)c1ccc(-c2cc(-c3nc4ccccc4c(=O)n3-c3ccc(Cl)cc3)sc2N2CCOCC2)cc1	0%		Non-toxic				
	11%	O=c1c2ccccc2nc(-c2cc(-c3ccccc3)c(N3CCOCC3)s2)n1-c1ccccc1	0%		Non-toxic				
	10%	Cc1cccc(-n2c(-c3cc(-c4ccc(Cl)cc4)c(N4CCOCC4)s3)nc3ccccc3c2=O)c1	28%		Non-toxic				
	7%	CC(=O)c1ccc(-n2c(-c3cc(-c4ccc(Cl)cc4)c(N4CCOCC4)s3)nc3ccccc3c2=O)cc1	0%		Non-toxic				
	17%	CC(=O)Nc1ccc(-c2cc(-c3nc4ccccc4c(=O)n3-c3ccc(Cl)cc3)sc2N2CCOCC2)cc1	0%		Non-toxic				
	32%	Cc1ccccc1-n1c(-c2cc(-c3ccc(Cl)cc3)c(N3CCOCC3)s2)nc2ccccc2c1=O	1%		Non-toxic				
	38%	O=c1c2ccccc2nc(-c2cc(-c3ccncc3)c(N3CCOCC3)s2)n1-c1ccccc1	30%		Non-toxic				
	28%	CS(=O)(=O)c1ccc(-c2cc(-c3nc4ccccc4c(=O)n3-c3ccccc3)sc2N2CCOCC2)cc1	9%		Non-toxic				
	25%	CC(=O)c1ccc(-n2c(-c3cc(-c4ccccc4)c(N4CCOCC4)s3)nc3ccccc3c2=O)cc1	0%		Non-toxic				
	26%	CC(=O)Nc1ccc(-c2cc(-c3nc4ccccc4c(=O)n3-c3ccccc3)sc2N2CCOCC2)cc1	7%		Non-toxic				
11.4 µM	32%	O=c1c2ccccc2nc(-c2cc(-c3ccncc3)c(N3CCOCC3)s2)n1-c1ccc(Cl)cc1	68%	52%	Non-toxic				
	17%	Cc1ccc(-n2c(-c3cc(-c4ccccc4)c(N4CCOCC4)s3)nc3ccccc3c2=O)cc1	0%		Non-toxic				
